Results reported in ChEMBL document CHEMBL3813636, “Toward discovery of mutant EGFR inhibitors; Design, synthesis and in vitro biological evaluation of potent 4-arylamino-6-ureido and thioureido-quinazoline derivatives” (Bioorg Med Chem, 2016).
Values belong to the molecule of their own block, whether it stands above or below them. The source made the active and inactive calls. No cut-off for these calls is given here.

Key:
[1] = molecular target: T1, Epidermal growth factor receptor (Homo sapiens, UniProt P00533); assay: Inhibition of recombinant human EGFR expressed in baculovirus by fluorescence based assay
[2] = molecular target: Receptor tyrosine-protein kinase erbB-2 (Homo sapiens, UniProt P04626); assay: Inhibition of His-tagged human recombinant Her2 (676 to 1255 residues) expressed in baculovirus by fluorescence based assay
Method in brief: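 Her2 kinase activity was measured with an outsourced kinase-profiling service. It used a fluorescence-based coupled-enzyme format that exploits the differing sensitivity of phosphorylated and non-phosphorylated peptide substrates to proteolytic cleavage.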

[3] = test system: Epidermal growth factor receptor (Homo sapiens), P00533 [UNDEFINED MUTATION]; assay: Inhibition of EGFR Del19/T790M double mutant (unknown origin) expressed in mouse BaF/3 cells assessed as cell growth inhibition at 10 uM after 72 hrs by MTS assay; assay type: cell-based
Method in brief: (§1)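 Ba/F3 cells carrying the listed double-mutant EGFR were exposed to 10 uM compound, and growth was read by MTS assay as percent growth relative to DMSO-treated cells. Experiments were repeated at least three times.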

[4] = Antiproliferative activity against gefitinib-sensitive human PC9 cells assessed as cell viability after 72 hrs by cell titer-glo luminescence assay; assay type: functional, cell-based; conditions: PC-9, 72 h
[5] = Cytotoxicity against human BT474 cells expressing Her2 assessed as reduction in cell viability after 72 hrs by cell titer-glo luminescence assay; assay type: functional, cell-based; conditions: BT-474, 72 h
[6] = test system: Epidermal growth factor receptor (Homo sapiens), P00533 [UNDEFINED MUTATION]; conditions: PC9/GR4, at 10 µM
[7] = test system: Epidermal growth factor receptor (Homo sapiens), P00533 [UNDEFINED MUTATION]; conditions: PC9/GR4, at 10 µM; remark: listed apart in the source
[8] = molecular target: T1, Epidermal growth factor receptor; conditions: PC-9, at 10 µM
[9] = molecular target: T1, Epidermal growth factor receptor; conditions: PC-9, at 10 µM; remark: listed apart in the source
[10] = Antiproliferative activity against gefitinib-resistant human PC9/GR4 cells expressing Del19/T790M double mutant assessed as cell viability after 72 hrs by cell titer-glo luminescence assay; assay type: functional, cell-based; conditions: PC9/GR4, 72 h
[11] = test system: Epidermal growth factor receptor (Homo sapiens), P00533 [L858R,T790M]; assay: Inhibition of EGFR L858R/T790M double mutant (unknown origin) expressed in mouse BaF/3 cells assessed as cell growth inhibition at 10 uM after 72 hrs by MTS assay; assay type: cell-based; method in brief: as §1
[12] = Potency index, ratio of gefitinib IC50 to compound IC50 for human PC9/GR4 cells expressing Del19/T790M double mutant; assay type: functional

Chain of Receptor tyrosine-protein kinase erbB-2 (P04626 whole entry, the tested form may be a part): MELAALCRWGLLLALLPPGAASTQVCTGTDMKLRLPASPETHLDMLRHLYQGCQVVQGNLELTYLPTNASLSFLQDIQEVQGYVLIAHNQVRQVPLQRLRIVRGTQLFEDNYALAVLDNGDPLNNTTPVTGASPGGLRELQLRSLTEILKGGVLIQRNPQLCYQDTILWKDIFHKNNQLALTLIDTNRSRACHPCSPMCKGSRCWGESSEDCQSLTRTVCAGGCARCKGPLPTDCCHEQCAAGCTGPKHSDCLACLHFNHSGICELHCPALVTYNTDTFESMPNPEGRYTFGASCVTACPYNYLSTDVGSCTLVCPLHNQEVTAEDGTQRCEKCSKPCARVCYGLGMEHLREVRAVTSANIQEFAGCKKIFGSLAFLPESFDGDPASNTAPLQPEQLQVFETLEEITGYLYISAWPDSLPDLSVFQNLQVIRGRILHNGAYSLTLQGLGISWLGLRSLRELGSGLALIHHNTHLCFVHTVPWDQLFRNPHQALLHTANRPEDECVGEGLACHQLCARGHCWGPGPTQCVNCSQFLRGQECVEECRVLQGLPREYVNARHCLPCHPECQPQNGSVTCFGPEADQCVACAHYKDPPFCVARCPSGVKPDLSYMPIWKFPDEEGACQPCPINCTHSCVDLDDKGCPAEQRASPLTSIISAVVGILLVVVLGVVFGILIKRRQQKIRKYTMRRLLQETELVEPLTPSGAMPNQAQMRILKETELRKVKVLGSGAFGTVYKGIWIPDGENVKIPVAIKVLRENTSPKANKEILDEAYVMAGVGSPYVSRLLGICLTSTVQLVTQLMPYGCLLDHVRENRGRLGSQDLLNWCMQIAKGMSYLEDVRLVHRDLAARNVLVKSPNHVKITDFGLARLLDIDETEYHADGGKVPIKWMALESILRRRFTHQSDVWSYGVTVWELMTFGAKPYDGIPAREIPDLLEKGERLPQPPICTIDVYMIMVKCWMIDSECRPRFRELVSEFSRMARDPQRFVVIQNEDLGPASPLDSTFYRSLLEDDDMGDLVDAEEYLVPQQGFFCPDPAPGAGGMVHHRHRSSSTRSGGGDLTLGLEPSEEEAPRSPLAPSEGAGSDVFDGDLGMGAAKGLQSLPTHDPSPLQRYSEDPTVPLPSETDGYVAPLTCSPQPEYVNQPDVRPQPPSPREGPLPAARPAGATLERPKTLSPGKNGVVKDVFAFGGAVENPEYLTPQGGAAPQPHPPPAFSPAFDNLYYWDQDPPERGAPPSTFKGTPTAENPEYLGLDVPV

Compound: O=C(NCCN1CCCCC1)Nc1ccc2ncnc(Nc3cccc(Br)c3)c2c1
IC50 [1]: 0.772 nM

Compound: O=C(NCCN1CCCCC1)Nc1ccc2ncnc(Nc3ccc(F)c(Cl)c3)c2c1
IC50 [1]: 1.06 nM

Compound: C#Cc1cccc(Nc2ncnc3ccc(NC(C)=O)cc23)c1
IC50 [1]: 2.04 nM

Compound: Fc1ccc(Nc2ncnc3ccc(NC(=S)NCCCN4CCOCC4)cc23)cc1Cl
IC50 [1]: < 0.495 nM

Compound: NC(=O)Nc1ccc2ncnc(Nc3ccc(F)c(Cl)c3)c2c1
IC50 [4]: 961 nM
inhibition [6]: Active
inhibition [7]: Active
IC50 [1]: 0.854 nM
inhibition [8]: Active
inhibition [9]: Active
IC50 [10]: 21700 nM

Compound: CS(=O)(=O)CCNCc1ccc(-c2ccc3ncnc(Nc4ccc(OCc5cccc(F)c5)c(Cl)c4)c3c2)o1 [LAPATINIB]
IC50 [5]: 31 nM

Compound: S=C(NCCN1CCOCC1)Nc1ccc2ncnc(Nc3cccc(Br)c3)c2c1
IC50 [1]: 1.81 nM

Compound: Fc1ccc(Nc2ncnc3ccc(NC(=S)NCCN4CCCCC4)cc23)cc1Cl
IC50 [1]: 3.7 nM

Compound: S=C(NCCN1CCOCC1)Nc1ccc2ncnc(Nc3ccc(Cl)c(Cl)c3)c2c1
IC50 [1]: 9.05 nM

Compound: NC(=O)Nc1ccc2ncnc(Nc3ccc(Br)cc3)c2c1
IC50 [1]: 0.803 nM

Compound: O=C(NCCN1CCOCC1)Nc1ccc2ncnc(Nc3ccc(F)c(Cl)c3)c2c1
IC50 [1]: 2.92 nM

Compound: S=C(NCCN1CCOCC1)Nc1ccc2ncnc(Nc3ccc(Cl)cc3)c2c1
IC50 [1]: 5.06 nM

Compound: Fc1ccc(Nc2ncnc3ccc(NC(=S)NCCN4CCOCC4)cc23)cc1Cl
IC50 [1]: 2.25 nM

Compound: O=C(NCCN1CCOCC1)Nc1ccc2ncnc(Nc3cccc(Br)c3)c2c1
IC50 [1]: 1.43 nM

Compound: C#Cc1cccc(Nc2ncnc3ccc(NC(N)=O)cc23)c1
IC50 [1]: 2.22 nM

The next lines start with results.

IC50 [2]: 12.1 nM
IC50 [1]: 1.5 nM
Compound: Fc1cccc(COc2ccc(Nc3ncnc4ccc(NC(=S)NCCCN5CCOCC5)cc34)cc2Cl)c1

growth inhibition (GI) [3]: Active
IC50 [2]: 32.3 nM
inhibition [6]: Active
inhibition [7]: Active
IC50 [1]: 3.96 nM
inhibition [8]: Active
inhibition [9]: Active
growth inhibition (GI) [11]: Active
Compound: CC(=O)Nc1ccc2ncnc(Nc3ccc(OCc4cccc(F)c4)c(Cl)c3)c2c1
IC50 [4]: 662 nM
IC50 [5]: 57 nM
IC50 [10]: 8310 nM

inhibition [6]: Active
inhibition [7]: Active
IC50 [1]: 0.662 nM
inhibition [8]: Active
inhibition [9]: Active
Compound: CC(=O)Nc1ccc2ncnc(Nc3ccc(F)c(Cl)c3)c2c1
IC50 [4]: 225 nM
IC50 [10]: 12600 nM

IC50 [2]: 26.8 nM
IC50 [1]: 2.03 nM
Compound: NC(=O)Nc1ccc2ncnc(Nc3ccc(OCc4cccc(F)c4)c(Cl)c3)c2c1

growth inhibition (GI) [3]: Active
IC50 [2]: 19.2 nM
inhibition [6]: Active
inhibition [7]: Active
inhibition [8]: Active
inhibition [9]: Active
growth inhibition (GI) [11]: Active
Compound: O=C(NCCN1CCCCC1)Nc1ccc2ncnc(Nc3ccc(OCc4cccc(F)c4)c(Cl)c3)c2c1
IC50 [4]: 1580 nM
IC50 [5]: 760 nM
Ratio IC50 [12]: 8
IC50 [10]: 2160 nM

IC50 [2]: 33.1 nM
IC50 [1]: 2.26 nM
Compound: Fc1cccc(COc2ccc(Nc3ncnc4ccc(NC(=S)NCCN5CCOCC5)cc34)cc2Cl)c1

growth inhibition (GI) [3]: Active
IC50 [2]: 40.6 nM
inhibition [6]: Active
inhibition [7]: Active
inhibition [8]: Active
inhibition [9]: Active
growth inhibition (GI) [11]: Active
Compound: Fc1cccc(COc2ccc(Nc3ncnc4ccc(NC(=S)NCCN5CCCCC5)cc34)cc2Cl)c1
IC50 [4]: 2160 nM
IC50 [5]: 340 nM
Ratio IC50 [12]: 3
IC50 [10]: 5700 nM
